System: MS2 coat protein
Assay: apparent Kd, MS2 coat protein; higher = weaker binding; RNA-MaP array; FMN 200 µM where present
Outline: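 SNAP-549-labelled MS2 coat protein, doubled from 0.7 or 1.5 nM to 3 µM, was titrated over designs transcribed by stalled E. coli RNA polymerase on Illumina sequencing-chip clusters. Titrations were run without and then with constant ligand in 100 mM Tris-HCl pH 7.5, 80 mM KCl, 4 mM MgCl2, BSA, DTT, yeast tRNA and Tween-20. The apparent Kd is the median of filtered per-cluster fits to green signal normalised to red-channel RNA signal and control-cluster median Fmax.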

[1] = designed as: OFF switch for flavin mononucleotide, no ligand
[2] = ligand present: flavin mononucleotide, designed as: OFF switch for flavin mononucleotide
[3] = designed as: ON switch for flavin mononucleotide, no ligand
[4] = ligand present: flavin mononucleotide, designed as: ON switch for flavin mononucleotide

Sequence: UAUAUAUAGUAAGGAUAUGUAUUUCUUUUAUAAACAGAAGGUACUGACAUGAGGAUCACCCAUGUUUUAGUGUGGGCAUGUAGA
- apparent Kd [1]: 0.0812 µM
- apparent Kd [2]: 0.116 µM

Sequence: CCCAGUGCAUCAGGAUAUCCUCACAUGAGGAUCACCCAUGUAAUGAGCCGAGGAGAAGGGAUGUGAACUCCAGUUACCGAUCGU
- apparent Kd [3]: 0.267 µM
- apparent Kd [4]: 0.0423 µM

Sequence: AUAAGGUUCUUCAAGGUGCUACAUGAGGAUCACCCAUGUGAGAGAAGGGCCCGUGGACUUGGAGGGUAGGAUAUCUCCAUGCGU
- apparent Kd [1]: 0.00832 µM
- apparent Kd [2]: 0.0101 µM

Sequence: UCUACAUAGAUUCAUCAAUACAGUAAGGAUAUGAGAUACAUGAGGAUCACCCAUGUGCAUGUGGAUUAGAAGGUACAAUUAACU
- apparent Kd [1]: 0.0168 µM
- apparent Kd [2]: 0.0149 µM

Sequence: UAUAAAAUUAUAGGAUAUCGAUAUCAAAGAUAUCGAGAAGGGUGAAUAUAAUAUUAUCUGUACAUGAGGAUCACCCAUGUUUAU
- apparent Kd [3]: 0.276 µM
- apparent Kd [4]: 0.0872 µM

Sequence: CACCGUUAGAGAGGAUAUCGUACAUGAGGAUCACCCAUGUAAUAAAUGAGAAUUUCGGAUGUAUGCGAGAAGGCUCGAAUCGGC
- apparent Kd [1]: 0.0534 µM
- apparent Kd [2]: 0.0407 µM

Sequence: CGCUGUCUCGCAGGAUAUGCAUUGGAUUACAAUGCAGAAGGGCGAUUACAUGAGGAUCACCCAUGUGUUGACAGUGAAGAAGAG
- apparent Kd [3]: 0.114 µM
- apparent Kd [4]: 0.0216 µM

Sequence: AAAACUGGAGGAUAUACAUGAGGAUCACCCAUGUGUGGAUGAGCUGUGUCGGCGUCACGUAGAAGGCCACAAAA
- apparent Kd [1]: 0.0405 µM
- apparent Kd [2]: 0.0475 µM

Sequence: CUUUUGUGAGGAUAUCUGGCUUCGAUCGUGAGAUCGAGGCUAGAGAAGGCACAUGAGGAUCACCCAUGUACCUC
- apparent Kd [1]: 0.0243 µM
- apparent Kd [2]: 0.149 µM

Sequence: GUAAUUUAUAGAGGAUAUUGACAUGAGGAUCACCCAUGUAUUUGGGAGUGUUCACUGAAUUCUUACGAGAAGGCUAUAAAAUAC
- apparent Kd [1]: 0.307 µM
- apparent Kd [2]: 0.213 µM

Sequence: UGCGCUCGGGUGAGGAUAUUAGGACUACAAUUGUAUGAGAAGGCACAUGAGGAUCACCCAUGUGGGUGAGCGCC
- apparent Kd [1]: 0.922 µM
- apparent Kd [2]: 0.42 µM

Sequence: UGAACGUUAGGAUAUACAUGAGGAUCACCCAUGUGUUAUGAGCAAUCAUCGAUAUGUUGUAGAAGGAACGCGCG
- apparent Kd [1]: 0.0249 µM
- apparent Kd [2]: 0.0263 µM

Sequence: GUACGUGGACAGAAGGCGACAUGAGGAUCACCCAUGUUGGCUCGGGUACGAGCGAUCCGCGUGAUUGAGGAUAUGUCUGCGGGC
- apparent Kd [1]: 0.02 µM
- apparent Kd [2]: 0.0808 µM

Sequence: GGACGUCACAUGAACAUGAGGAUCACCCAUGUGAAAACACAUGAGGAUAUGGAUCCUAAUUGGAUCCAGAAGGCAUGGACGUCC
- apparent Kd [3]: 0.476 µM
- apparent Kd [4]: 0.0272 µM

Sequence: GCUGUCGUAUGAGGAUAUGGUCACCUUUGGUGACCAGAAGGCAUGUCAAUAGACAUGAGGAUCACCCAUGUAGUAAAGACAGCA
- apparent Kd [3]: 0.391 µM
- apparent Kd [4]: 0.0394 µM

Sequence: CGUGCUAUGUAGAAGGCAGAUCUGAUUCAGAUCUGAGGAUAUACAUGAGGAUCACCCAUGUUAUGCACCAGCACGAGAGUGCAA
- apparent Kd [1]: 0.00631 µM
- apparent Kd [2]: 0.0105 µM

Sequence: GUAGCAUAGACAGGAUAUCUAUACCCGAAAGGGACAUGAGGAUCACCCAUGUUGCGAAAGCGGUGGGAGAAGGGUCUAUGCUAC
- apparent Kd [3]: 0.0254 µM
- apparent Kd [4]: 0.00604 µM

Sequence: CCCUCACAUGAGGAUCACCCAUGUCAGGAUAUUCGAGGCGCAAAUACGCCAAAUGCAGGAAGAAGGGACGUGCC
- apparent Kd [1]: 0.0155 µM
- apparent Kd [2]: 0.0224 µM

Sequence: CUAUGCGGAAUAGGAUAUUCGAUCAUGAGGAUAGAAGAAGGGUUACAUGAGGAUCACCCAUGUAUGCACAUGAGGAUCCCUUAG
- apparent Kd [1]: 0.221 µM
- apparent Kd [2]: 0.243 µM

Sequence: AUUGUUGUUGUGAGGAUAUCGUUGAUUUUUUGAAACGAGAAGGCACAUGAGGAUCACCCAUGUUAGUUGUUGGU
- apparent Kd [1]: 0.0964 µM
- apparent Kd [2]: 0.311 µM

Sequence: CCACGUCACAUGAACAUGAGGAUCACCCAUGUAACUAGACAUGAGGAUAUGGAUCCUAAUUGGAUCCAGAAGGCAUGGACGUGG
- apparent Kd [3]: 0.168 µM
- apparent Kd [4]: 0.0292 µM

Sequence: GUGUACAGAGGAUAUAUAUGAGCUAGGAAACUAGCAAGAUCACAUGAGGAUCACCCAUGUAGAAGGCUGUACAC
- apparent Kd [1]: 0.114 µM
- apparent Kd [2]: 1.21 µM

Sequence: AAAUGAUGUCAGGAUAUUGACGUUAAAAGAACGCAAGAAGGGACAACAUGAGGAUCACCCAUGUGGUCCUAUAA
- apparent Kd [1]: 0.0149 µM
- apparent Kd [2]: 0.034 µM

From the EternaBench riboswitch data
